Results reported in ChEMBL document CHEMBL3526009, “Breast cancer resistance protein (ABCG2) determines distribution of genistein phase II metabolites: reevaluation of the roles of ABCG2 in the disposition of genistein” (Drug Metab Dispos, 2012).

How the values were obtained:
[1] = AUC (0 to 3 hrs) in wild-type FVB mouse at 50 mg/kg, po; type: ADME, organism-based; set-up: time < 3 hr, dose 50 mg/kg, route oral; conditions: plasma
[2] = AUC (0 to 3 hrs) in BCRP-/- mouse at 50 mg/kg, po; type: ADME, organism-based; set-up: time < 3 hr, dose 50 mg/kg, route oral; conditions: plasma
[3] = Cmax in wild-type FVB mouse at 20 mg/kg, ip; type: ADME, organism-based; set-up: dose 20 mg/kg, route intraperitoneal; conditions: in vivo
Procedure, shortened: (§1)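 Male FVB or Bcrp1(−/−) mice (6–10 weeks), nonsoy chow ≥1 week, fasted 12 h. Single i.p. 20 mg/kg from 2 mg/ml solution in 100 mM sodium bicarbonate–PEG 300 (7:3), pH 10; n = 5. Serial tail blood at 10 time points under isoflurane; whole-blood genistein and conjugates by UPLC-MS/MS; noncompartmental analysis.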

[4] = Cmax in BCRP-/- mouse at 20 mg/kg, ip; type: ADME, organism-based; set-up: dose 20 mg/kg, route intraperitoneal; conditions: in vivo; procedure, shortened: as §1
[5] = Elimination rate constant in wild-type FVB mouse at 20 mg/kg, ip; type: ADME, organism-based; set-up: dose 20 mg/kg, route intraperitoneal; conditions: in vivo; procedure, shortened: as §1
Mus musculus [6] = test: Elimination rate constant in BCRP-/- mouse at 20 mg/kg, ip; type: ADME, organism-based; set-up: dose 20 mg/kg, route intraperitoneal; conditions: in vivo; procedure, shortened: as §1
[7] = Half life in wild-type FVB mouse at 20 mg/kg, ip; type: ADME, organism-based; set-up: dose 20 mg/kg, route intraperitoneal; conditions: in vivo; procedure, shortened: as §1
Mus musculus [8] = test: Half life in BCRP-/- mouse at 20 mg/kg, ip; type: ADME, organism-based; set-up: dose 20 mg/kg, route intraperitoneal; conditions: in vivo; procedure, shortened: as §1
[9] = AUC ( 0 to t) in wild-type FVB mouse at 20 mg/kg, ip; type: ADME, organism-based; set-up: dose 20 mg/kg, route intraperitoneal; conditions: plasma; procedure, shortened: as §1
[10] = AUC ( 0 to t) in BCRP-/- mouse at 20 mg/kg, ip; type: ADME, organism-based; set-up: dose 20 mg/kg, route intraperitoneal; conditions: plasma
[11] = Drug metabolism in BCRP-/- mouse small intestine S9 fraction assessed as compound sulfation rate at 10 uM by UPLC-MS/MS analysis; type: ADME, tissue-based; conditions: s9, 10 µM
Procedure, shortened: (§2)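 S9 from liver, small intestine or colon of FVB or Bcrp1(−/−) mice, 1 mg/ml protein, with 10 μM genistein in 50 mM potassium phosphate pH 7.4, 0.88 mM MgCl2, 4.4 mM saccharolactone, 0.022 mg/ml alamethicin. Glucuronidation started with 3.5 mM UDPGA; sulfation used 0.1 mM PAPS instead. 37°C, 60 min; n = 4.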

[12] = Drug metabolism in wild-type FVB mouse colon S9 fraction assessed as compound glucuronidation rate at 10 uM by UPLC-MS/MS analysis; type: ADME, tissue-based; conditions: s9, 10 µM; procedure, shortened: as §2
[13] = Drug metabolism in BCRP-/- mouse colon S9 fraction assessed as compound glucuronidation rate at 10 uM by UPLC-MS/MS analysis; type: ADME, tissue-based; conditions: s9, 10 µM; procedure, shortened: as §2
[14] = Drug metabolism in wild-type FVB mouse small intestine S9 fraction assessed as compound glucuronidation rate at 10 uM by UPLC-MS/MS analysis; type: ADME, tissue-based; conditions: s9, 10 µM; procedure, shortened: as §2
[15] = Drug metabolism in BCRP-/- mouse small intestine S9 fraction assessed as compound glucuronidation rate at 10 uM by UPLC-MS/MS analysis; type: ADME, tissue-based; conditions: s9, 10 µM; procedure, shortened: as §2
[16] = Drug metabolism in wild-type FVB mouse hepatic S9 fraction assessed as compound sulfation rate at 10 uM by UPLC-MS/MS analysis; type: ADME, Liver; conditions: s9, 10 µM; procedure, shortened: as §2
[17] = Drug metabolism in BCRP-/- mouse hepatic S9 fraction assessed as compound sulfation rate at 10 uM by UPLC-MS/MS analysis; type: ADME, Liver; conditions: s9, 10 µM; procedure, shortened: as §2
[18] = Drug metabolism in wild-type FVB mouse colon S9 fraction assessed as compound sulfation rate at 10 uM by UPLC-MS/MS analysis; type: ADME, tissue-based; conditions: s9, 10 µM; procedure, shortened: as §2
[19] = Drug metabolism in BCRP-/- mouse colon S9 fraction assessed as compound sulfation rate at 10 uM by UPLC-MS/MS analysis; type: ADME, tissue-based; conditions: s9, 10 µM; procedure, shortened: as §2
[20] = Drug metabolism in wild-type FVB mouse small intestine S9 fraction assessed as compound sulfation rate at 10 uM by UPLC-MS/MS analysis; type: ADME, tissue-based; conditions: s9, 10 µM; procedure, shortened: as §2
[21] = Cmax in BCRP-/- mouse at 8 mg/kg, po; type: ADME, organism-based; set-up: dose 8 mg/kg, route oral; conditions: in vivo
[22] = Cmax in BCRP-/- mouse at 50 mg/kg, po; type: ADME, organism-based; set-up: dose 50 mg/kg, route oral; conditions: in vivo
Intestine = test: Drug uptake in wild-type FVB mouse small intestine at 10 uM by UPLC-MS/MS analysis; type: ADME, tissue-based; conditions: in vivo
Procedure, shortened: (§3)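 In situ perfusion in FVB or Bcrp1(−/−) mice (n = 4): small intestine and colon (8–12 cm each) perfused together with 10 μM genistein in HBSS pH 7.4, 0.191 ml/min, 37°C. After 30-min washout, perfusate sampled at 60, 90, 120, 150 min; runs discarded if water flux >10% per 10 cm. Percent absorbed by UPLC-MS/MS.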

Mus musculus [23] = species: Mus musculus; test: Drug uptake in BCRP-/- mouse small intestine at 10 uM by UPLC-MS/MS analysis; type: ADME, organism-based; conditions: in vivo; procedure, shortened: as §3
Colon = test: Drug uptake in wild-type FVB mouse colon at 10 uM by UPLC-MS/MS analysis; type: ADME, tissue-based; conditions: in vivo; procedure, shortened: as §3
Mus musculus [24] = species: Mus musculus; test: Drug uptake in BCRP-/- mouse colon at 10 uM by UPLC-MS/MS analysis; type: ADME, organism-based; conditions: in vivo; procedure, shortened: as §3
[25] = Biliary excretion in wild-type FVB mouse measured after 2.5 hrs post intestinal perfusion by UPLC-MS/MS analysis; type: ADME; conditions: bile, read-out: Drug excretion
Procedure, shortened: (§4)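 Gallbladder bile taken after 2.5 h of simultaneous small intestine/colon perfusion with 10 μM genistein (HBSS pH 7.4, 0.191 ml/min) in FVB or Bcrp1(−/−) mice (n = 4). Bile diluted 20-fold in HBSS, daidzein internal standard in acetonitrile added, dried and reconstituted. Genistein and conjugates quantified by UPLC-MS/MS.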

[26] = Biliary excretion in BCRP-/- mouse measured after 2.5 hrs post intestinal perfusion by UPLC-MS/MS analysis; type: ADME; conditions: bile, read-out: Drug excretion; procedure, shortened: as §4
[27] = Drug transport in human Caco2 cells assessed as basolateral excretion of compound at 2 uM after 4 hrs by UPLC-MS/MS analysis in presence of BCRP inhibitor Ko143; type: ADME, cell-based; conditions: caco-2, 4 h
Procedure, shortened: (§5)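 Caco-2 TC7 monolayers on 3 μm polycarbonate inserts, used 19–22 days post-seeding (TEER ≥460 Ω/cm2). Genistein 2 or 10 μM in HBSS pH 7.4 applied apically, ±5 μM Ko143 apically; sampling both sides at 0–4 h hourly with replacement, triplicate. Genistein and four conjugates plus intracellular amounts at 4 h by UPLC-MS/MS; mass balance versus dose added.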

[28] = Drug recovery in human Caco2 cells at 2 to 10 uM after 4 hrs by UPLC-MS/MS analysis; type: ADME, cell-based; conditions: Caco-2, read-out: Drug recovery; procedure, shortened: as §5
BCRP = test: Drug recovery in human Caco2 cells at 2 to 10 uM after 4 hrs by UPLC-MS/MS analysis in presence of BCRP inhibitor Ko143; type: ADME, cell-based; conditions: Caco-2, with Ko143 (BCRP inhibitor, concentration not stated), read-out: Drug recovery; procedure, shortened: as §5
Blood = test: Drug metabolism in Wistar rat blood at 3.8 uM after 4 hrs by UPLC-MS/MS analysis; type: ADME, tissue-based
Procedure, shortened: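 Glucuronide mix (G-7-G plus G-4′-G, 3 μM) with 3.8 μM genistein incubated in fresh Wistar rat blood, 37°C shaking bath up to 4 h; sulfate runs used 0.8 μM sulfates plus 2.2 μM aglycone. Samples at 0, 60, 120, 240 min quenched with acetonitrile/daidzein, analysed by UPLC-MS/MS; 50 mM phosphate buffer pH 7.4 as negative control; n = 3.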

[29] = Drug metabolism in wild-type FVB mouse hepatic S9 fraction assessed as compound glucuronidation rate at 10 uM by UPLC-MS/MS analysis; type: ADME, Liver; conditions: s9, 10 µM; procedure, shortened: as §2
[30] = Drug metabolism in BCRP-/- mouse hepatic S9 fraction assessed as compound glucuronidation rate at 10 uM by UPLC-MS/MS analysis; type: ADME, Liver; conditions: s9, 10 µM; procedure, shortened: as §2
[31] = Cmax in wild-type FVB mouse at 2 mg/kg, po; type: ADME, organism-based; set-up: dose 2 mg/kg, route oral; conditions: in vivo
Procedure, shortened: (§6)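 Male wild-type FVB or Bcrp1(−/−) mice (6–10 weeks) on nonsoy chow ≥1 week, fasted 12 h with water, refed at 4 h. Oral gavage of 2 or 20 mg/kg as 4 mg/ml suspension in oral suspending vehicle; n = 5. Tail-snip blood at 10 time points under isoflurane, whole blood by UPLC-MS/MS (MRM); noncompartmental analysis.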

[32] = Cmax in BCRP-/- mouse at 2 mg/kg, po; type: ADME, organism-based; set-up: dose 2 mg/kg, route oral; conditions: in vivo; procedure, shortened: as §6
[33] = Cmax in wild-type FVB mouse at 20 mg/kg, po; type: ADME, organism-based; set-up: dose 20 mg/kg, route oral; conditions: in vivo; procedure, shortened: as §6
[34] = Cmax in BCRP-/- mouse at 20 mg/kg, po; type: ADME, organism-based; set-up: dose 20 mg/kg, route oral; conditions: in vivo; procedure, shortened: as §6
[35] = Elimination rate constant in BCRP-/- mouse at 2 mg/kg, po; type: ADME, organism-based; set-up: dose 2 mg/kg, route oral; conditions: in vivo; procedure, shortened: as §6
[36] = Half life in BCRP-/- mouse at 2 mg/kg, po; type: ADME, organism-based; set-up: dose 2 mg/kg, route oral; conditions: in vivo; procedure, shortened: as §6
[37] = AUC ( 0 to t) in wild-type FVB mouse at 2 mg/kg, po; type: ADME, organism-based, Plasma; set-up: dose 2 mg/kg, route oral; procedure, shortened: as §6
[38] = AUC ( 0 to t) in BCRP-/- mouse at 2 mg/kg, po; type: ADME, organism-based; set-up: dose 2 mg/kg, route oral; conditions: plasma; procedure, shortened: as §6
[39] = AUC ( 0 to t) in wild-type FVB mouse at 20 mg/kg, po; type: ADME, organism-based; set-up: dose 20 mg/kg, route oral; conditions: plasma; procedure, shortened: as §6
[40] = AUC ( 0 to t) in BCRP-/- mouse at 20 mg/kg, po; type: ADME, organism-based; set-up: dose 20 mg/kg, route oral; conditions: plasma; procedure, shortened: as §6

Compound O=c1c(-c2ccc(O)cc2)coc2cc(O)cc(O)c12 [GENISTEIN] has an AUC(0-t) at 3 h [1] of 0.9 µM·h, an AUC(0-t) at 3 h [2] of 5 µM·h and a Cmax [3] of 2680 nM. It also gave a Cmax [4] of 4420 nM, a k el [5] of 6.39e-05 s⁻¹ and a Kel (Mus musculus [6]) of 0.52 h⁻¹. It also gave a half-life [7] of 4.8 h, a t1/2 (Mus musculus [8]) of 2.8 h and an AUC(0-t) [9] of 10 µM·h. The AUC(0-t) [10] was 11.5 µM·h, the Drug metabolism [11] was “metabolite_not_detected” and the Drug metabolism [12] was 78 pmol/min/mg. The Drug metabolism [13] was 117 pmol/min/mg, the Drug metabolism [14] was “metabolite_not_detected” and the Drug metabolism [15] was “metabolite_not_detected”. The Drug metabolism [16] was 13.3 pmol/min/mg, the Drug metabolism [17] was 7.9 pmol/min/mg and the Drug metabolism [18] was 26.5 pmol/min/mg. For the same compound, the Drug metabolism [19] was 15.2 pmol/min/mg, the Drug metabolism [20] was “metabolite_not_detected” and the Cmax [21] was 1100 nM. It also gave a Cmax [22] of 200 nM, a Drug uptake (Intestine) of 87% and a Drug uptake (Mus musculus [23]) of 74%. The Drug uptake (Colon) was 46%, the Drug uptake (Mus musculus [24]) was 52% and the concentration at 2.5 h [25] was 9900 nM. For the same compound, the concentration at 2.5 h [26] was 9100 nM, the Drug transport [27] was “Not Active” and the recovery at 4 h, up to 10 µM [28] was 92.3%. The recovery at 4 h, up to 10 µM (BCRP) was 87.8%, the Stability (Blood) was “Stable” and the Drug metabolism [29] was 1299 pmol/min/mg. The Drug metabolism [30] was 2737 pmol/min/mg, the Cmax [31] was 100 nM and the Cmax [32] was 230 nM. It also gave a Cmax [33] of 650 nM, a Cmax [34] of 3350 nM and a k el [35] of 7.5e-05 s⁻¹. It also gave a half-life [36] of 3.8 h, an AUC(0-t) [37] of 0.36 µM·h and an AUC(0-t) [38] of 0.71 µM·h. It also gave an AUC(0-t) [39] of 6.05 µM·h and an AUC(0-t) [40] of 16.4 µM·h.
